Measured values as given in ChEMBL document CHEMBL1649533, “GES-11, a novel integron-associated GES variant in Acinetobacter baumannii” (2009).
Values after ≈ are worked out from the molar mass of the structure shown.

Key:
Type in all cases: functional
[1] = tested on: Acinetobacter baumannii; experiment: Antibacterial activity against Acinetobacter baumannii BM4652
Method in brief: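 MIC by Etest on Mueller-Hinton agar; interpretation by Comité de l'Antibiogramme de la Société Française de Microbiologie breakpoints. A. baumannii BM4652 is the recipient strain used in conjugation with BM4674 (solid medium; transconjugants selected on apramycin 80 μg/ml plus ceftazidime 16 μg/ml). MIC values in μg/ml.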

[2] = tested on: Escherichia coli; experiment: Antibacterial activity against ESBL-positive Escherichia coli Top10 harboring plasmid AT517
[3] = tested on: Acinetobacter baumannii; experiment: Antibacterial activity against Acinetobacter baumannii BM4674 isolated from the tibia fracture of a patient by Etest method
Method in brief: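 MICs read by Etest gradient strips on Mueller-Hinton agar against the clinical isolate (Nancy, France, September 2008); reported in μg/ml and interpreted with Comité de l'Antibiogramme de la Société Française de Microbiologie breakpoints.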

[4] = tested on: Escherichia coli; experiment: Antibacterial activity against Escherichia coli Top10
[5] = tested on: Escherichia coli; experiment: Antibacterial activity against […] OmpF and OmpC porin-deficient Escherichia coli HB4 harboring plasmid AT517
[6] = tested on: Escherichia coli; experiment: Antibacterial activity against […] OmpF and OmpC porin-deficient Escherichia coli HB4
[7] = tested on: Acinetobacter baumannii; experiment: Antibacterial activity against Acinetobacter baumannii BM4652 harboring plasmid IP847

## C[C@H]1[C@H](NC(=O)/C(=N\OC(C)(C)C(=O)O)c2csc(N)n2)C(=O)N1S(=O)(=O)O [AZTREONAM]
[1]
  MIC: 1 µg/mL (≈ 2.3 µM)
[2]
  MIC: 24 µg/mL (≈ 55.1 µM)
[3]
  MIC: > 256 µg/mL
[4]
  MIC: 0.125 µg/mL (≈ 0.287 µM)
[5]
  MIC: 48 µg/mL (≈ 110 µM)
[6]
  MIC: 0.75 µg/mL (≈ 1.72 µM)
[7]
  MIC: > 256 µg/mL

## CO/N=C(\C(=O)N[C@@H]1C(=O)N2C(C(=O)[O-])=C(C[N+]3(C)CCCC3)CS[C@H]12)c1csc(N)n1 [CEFEPIME]
[1]
  MIC: 0.19 µg/mL (≈ 0.395 µM)
[2]
  MIC: 2 µg/mL (≈ 4.16 µM)
[3]
  MIC: > 256 µg/mL
[4]
  MIC: 0.032 µg/mL (≈ 0.0666 µM)
[5]
  MIC: 96 µg/mL (≈ 200 µM)
[6]
  MIC: 0.5 µg/mL (≈ 1.04 µM)
[7]
  MIC: 64 µg/mL (≈ 133 µM)

## CO/N=C(\C(=O)N[C@@H]1C(=O)N2C(C(=O)O)=C(COC(C)=O)CS[C@H]12)c1csc(N)n1 [CEFOTAXIME]
[1]
  MIC: 1 µg/mL (≈ 2.2 µM)
[2]
  MIC: > 256 µg/mL
[3]
  MIC: > 256 µg/mL
[4]
  MIC: 0.064 µg/mL (≈ 0.141 µM)
[5]
  MIC: > 256 µg/mL
[6]
  MIC: 0.5 µg/mL (≈ 1.1 µM)
[7]
  MIC: > 256 µg/mL

## CO[C@@]1(NC(=O)Cc2cccs2)C(=O)N2C(C(=O)O)=C(COC(N)=O)CS[C@@H]21 [CEFOXITIN]
[1]
  MIC: 8 µg/mL (≈ 18.7 µM)
[2]
  MIC: 6 µg/mL (≈ 14 µM)
[3]
  MIC: 192 µg/mL (≈ 449 µM)
[4]
  MIC: 6 µg/mL (≈ 14 µM)
[5]
  MIC: > 256 µg/mL
[6]
  MIC: 96 µg/mL (≈ 225 µM)
[7]
  MIC: 12 µg/mL (≈ 28.1 µM)

## CC(C)(O/N=C(\C(=O)N[C@@H]1C(=O)N2C(C(=O)[O-])=C(C[n+]3ccccc3)CS[C@H]12)c1csc(N)n1)C(=O)O [CEFTAZIDIME]
[1]
  MIC: 1.5 µg/mL (≈ 2.74 µM)
[2]
  MIC: > 256 µg/mL
[3]
  MIC: > 256 µg/mL
[4]
  MIC: 0.75 µg/mL (≈ 1.37 µM)
[5]
  MIC: > 256 µg/mL
[6]
  MIC: 0.5 µg/mL (≈ 0.915 µM)
[7]
  MIC: > 256 µg/mL

## C[C@@H](O)[C@H]1C(=O)N2C(C(=O)O)=C(SCCNC=N)C[C@H]12 [IMIPENEM ANHYDROUS]
[1]
  MIC: 0.125 µg/mL (≈ 0.418 µM)
[3]
  MIC: 4 µg/mL (≈ 13.4 µM)
[4]
  MIC: 0.19 µg/mL (≈ 0.635 µM)
[5]
  MIC: 8 µg/mL (≈ 26.7 µM)
[6]
  MIC: 0.125 µg/mL (≈ 0.418 µM)
[7]
  MIC: 0.75 µg/mL (≈ 2.51 µM)

## C[C@@H](O)[C@H]1C(=O)N2C(C(=O)O)=C(S[C@@H]3CN[C@H](C(=O)N(C)C)C3)[C@H](C)[C@H]12 [MEROPENEM]
[1]
  MIC: 0.064 µg/mL (≈ 0.167 µM)
[2]
  MIC: 0.047 µg/mL (≈ 0.123 µM)
[3]
  MIC: 6 µg/mL (≈ 15.6 µM)
[4]
  MIC: 0.016 µg/mL (≈ 0.0417 µM)
[5]
  MIC: 4 µg/mL (≈ 10.4 µM)
[6]
  MIC: 0.25 µg/mL (≈ 0.652 µM)
[7]
  MIC: 1.5 µg/mL (≈ 3.91 µM)
